Measured values taken from ChEMBL document CHEMBL1153905, “Functionalized 3-benzylidene-indolin-2-ones: inducers of NAD(P)H-quinone oxidoreductase 1 (NQO1) with antiproliferative activity” (Bioorg Med Chem, 2009).

How the values were obtained:
[1] = target: NAD(P)H dehydrogenase [quinone] 1 (Mus musculus) (UniProt Q64669); experiment: Induction of NQO1 activity in mouse Hepa-1c1c7 cells assessed as induction ratio at 5 nM after 48 hrs by MTT assay relative to control; assay type: cell-based
Outline: (§1)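 Hepa1c1c7 cells, 10,000 per well, 24 h, were then treated 48 h (DMSO ≤0.5%). Digitonin/EDTA lysates were assayed for menadione-dependent MTT-formazan formation using a G6P/G6PDH NADPH-generating mix with FAD at pH 7.4. The reaction ran 5 min, was stopped with dicoumarol, and read at A590. Degree of induction = (A test − blank)/(A control − blank). Ratios were read off the induction–concentration plot at the EROD test concentration.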

[2] = Cytotoxicity against mouse Hepa-1c1c7 cells after 48 hrs by MTT assay; assay type: cell-based; settings: hepa-1c1c7, 48 h
Outline: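 Murine hepatoma cells in α-MEM with 10% heat- and charcoal-treated fetal calf serum, passages 6–17; MTT read-out as for the cancer lines but with 48 h compound exposure. Highest concentration tested 25 µM. IC50 from survival-versus-concentration curve; mean and SD, n = 3.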

CYP1A1 [3] = target: T1, CYP1A1 (Mus musculus, UniProt P00184); experiment: Induction of CYP1A1 activity in mouse Hepa-1c1c7 cells assessed as induction ratio at 5 nM after 48 hrs by EROD assay relative to control; assay type: ADME, cell-based
T1 sequence (P00184 whole entry): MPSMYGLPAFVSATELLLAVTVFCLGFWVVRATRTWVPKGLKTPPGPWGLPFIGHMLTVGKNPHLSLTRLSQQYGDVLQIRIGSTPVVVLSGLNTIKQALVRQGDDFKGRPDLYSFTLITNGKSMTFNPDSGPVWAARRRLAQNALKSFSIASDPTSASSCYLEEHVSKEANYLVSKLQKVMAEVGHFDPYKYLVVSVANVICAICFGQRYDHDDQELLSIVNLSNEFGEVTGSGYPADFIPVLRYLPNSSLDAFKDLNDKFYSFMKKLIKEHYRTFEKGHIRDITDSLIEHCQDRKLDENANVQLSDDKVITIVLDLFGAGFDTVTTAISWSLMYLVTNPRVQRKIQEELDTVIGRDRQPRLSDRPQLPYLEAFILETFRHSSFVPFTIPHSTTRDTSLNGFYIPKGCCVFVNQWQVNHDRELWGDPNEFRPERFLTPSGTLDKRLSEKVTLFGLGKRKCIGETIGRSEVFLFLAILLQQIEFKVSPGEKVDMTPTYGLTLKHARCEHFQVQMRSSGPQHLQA
Outline: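 Hepa1c1c7 cells were seeded at 10,000 per well and grown 24 h. They were then exposed 48 h to compound (final DMSO 0.5% v/v) at about 4 × the NQO1 CD. After a PBS wash, cells got 5 µM 7-ethoxyresorufin plus 2 mM salicylamide in medium, 37 °C, 40 min. Resorufin was read at ex 530/em 590 nm, corrected for compound fluorescence. Ratio = (F treated − blank)/(F DMSO control − blank); mean ± SD, n = 3.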

[4] = Ratio of induction of NQO1 activity to induction of CYP1 activity in mouse Hepa-1c1c7 cells at 5 nM after 48 hrs
CYP1A1 [5] = target: T1, CYP1A1; experiment: Induction of CYP1A1 activity in mouse Hepa-1c1c7 cells assessed as induction ratio at 10 uM after 48 hrs by EROD assay relative to control; assay type: ADME, cell-based
Outline: (§2)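 About 10,000 Hepa1c1c7 cells/well cultured 24 h, then compound (0.5% DMSO final) for 48 h, at roughly 4 × the concentration doubling NQO1 activity. After PBS wash, cells given 5 µM 7-ethoxyresorufin plus 2 mM salicylamide, 37 °C, 40 min; resorufin fluorescence ex 530/em 590 nm, corrected for compound fluorescence. Ratio = (treated − blank)/(DMSO control − blank); mean ± SD, n = 3.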

[6] = target: NAD(P)H dehydrogenase [quinone] 1 (Mus musculus) (UniProt Q64669); experiment: Induction of NQO1 activity in mouse Hepa-1c1c7 cells assessed as induction ratio at 10 uM after 48 hrs by MTT assay relative to control; assay type: cell-based; outline: as §1
[7] = target: NAD(P)H dehydrogenase [quinone] 1 (Mus musculus) (UniProt Q64669); experiment: Induction of NQO1 activity in mouse Hepa-1c1c7 cells assessed as induction ratio at 0.1 uM after 48 hrs by MTT assay relative to control; assay type: cell-based; outline: as §1
CYP1A1 [8] = target: T1, CYP1A1; experiment: Induction of CYP1A1 activity in mouse Hepa-1c1c7 cells assessed as induction ratio at 0.1 uM after 48 hrs by EROD assay relative to control; assay type: ADME, cell-based; outline: as §2
[9] = Antiproliferative activity against human CCL186 cells after 72 hrs by MTT assay; assay type: cell-based; settings: CCL186, 72 h
Outline: (§3)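 Cells seeded at 10,000 (MCF7), 4000 (HCT116) or 5000 (CCL186) per well and grown 24 h; MCF7 and CCL186 in EMEM with pyruvate, glutamine, 10% FBS; HCT116 in McCoy's 5A with 10% FBS. Compounds from DMSO stocks (≤1% DMSO final), 72 h exposure; MTT 0.5 mg/ml for 3 h, formazan in DMSO read at 590 nm. IC50 from sigmoidal survival curve, three separate occasions.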

MCF7 [10] = experiment: Antiproliferative activity against human MCF7 cells after 72 hrs by MTT assay; assay type: functional, cell-based; settings: MCF7, 72 h; outline: as §3
HCT-116 [11] = experiment: Cell cycle arrest in human HCT116 cells released from G2 block assessed as accumulation at G1 phase at 15 uM after 24 hrs by flow cytometry; assay type: functional
HCT-116 [12] = experiment: Cell cycle arrest in human HCT116 cells released from G2 block assessed as accumulation at S phase at 15 uM after 24 hrs by flow cytometry; assay type: functional
HCT-116 [13] = experiment: Cell cycle arrest in human HCT116 cells released from G2 block assessed as accumulation at G2/M phase at 15 uM after 24 hrs by flow cytometry; assay type: functional
CYP1A1 [14] = target: T1, CYP1A1; experiment: Induction of CYP1A1 activity in mouse Hepa-1c1c7 cells assessed as induction ratio at 0.05 uM after 48 hrs by EROD assay relative to control; assay type: ADME, cell-based; outline: as §2
[15] = Selectivity ratio of IC50 for human CCL186 cells to IC50 for human HCT116 cells; assay type: ADME, cell-based, HCT-116; settings: CCL186 cells and HCT116 cells, read-out: Ratio IC50
Outline: (§4)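 MTT assay. MCF7 and CCL186 cells were grown in EMEM/10% FBS, HCT116 in McCoy's 5A/10% FBS. Seeding was 10,000 (MCF7), 4000 (HCT116) and 5000 (CCL186) cells per well, 24 h. Compound exposure was 72 h, DMSO ≤1% final. MTT 0.5 mg/ml for 3 h, formazan dissolved in DMSO, A590. IC50 came from sigmoidal survival curves, with 3 separate occasions per concentration. Ratio = IC50 CCL186 / IC50 of the cancer line.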

[16] = target: NAD(P)H dehydrogenase [quinone] 1 (Mus musculus) (UniProt Q64669); experiment: Induction of NQO1 activity in mouse Hepa-1c1c7 cells assessed as induction ratio at 0.05 uM after 48 hrs by MTT assay relative to control; assay type: cell-based; outline: as §1
MCF7 [17] = experiment: Selectivity ratio of IC50 for human CCL186 cells to IC50 for human MCF7 cells; outline: as §4
HCT-116 [18] = experiment: Cell cycle arrest in human HCT116 cells released from G1 block assessed as accumulation at S phase at 15 uM after 24 hrs by flow cytometry; assay type: functional
HCT-116 [19] = experiment: Cell cycle arrest in human HCT116 cells released from G1 block assessed as accumulation at G2/M phase at 15 uM after 24 hrs by flow cytometry; assay type: functional
HCT-116 [20] = experiment: Cell cycle arrest in human HCT116 cells released from G1 block assessed as accumulation at sub G1 phase at 15 uM after 24 hrs by flow cytometry; assay type: functional
HCT-116 [21] = experiment: Antiproliferative activity against human HCT116 cells after 72 hrs by MTT assay; assay type: functional, cell-based; settings: HCT-116, 72 h; outline: as §3
HCT-116 [22] = experiment: Cell cycle arrest in human HCT116 cells released from G2 block assessed as accumulation at sub G1 phase at 15 uM after 24 hrs by flow cytometry; assay type: functional
HCT-116 [23] = experiment: Cell cycle arrest in human HCT116 cells released from G1 block assessed as accumulation at G1 phase at 15 uM after 24 hrs by flow cytometry; assay type: functional

Sequence of NAD(P)H dehydrogenase [quinone] 1 (Mus musculus) (Q64669 whole entry): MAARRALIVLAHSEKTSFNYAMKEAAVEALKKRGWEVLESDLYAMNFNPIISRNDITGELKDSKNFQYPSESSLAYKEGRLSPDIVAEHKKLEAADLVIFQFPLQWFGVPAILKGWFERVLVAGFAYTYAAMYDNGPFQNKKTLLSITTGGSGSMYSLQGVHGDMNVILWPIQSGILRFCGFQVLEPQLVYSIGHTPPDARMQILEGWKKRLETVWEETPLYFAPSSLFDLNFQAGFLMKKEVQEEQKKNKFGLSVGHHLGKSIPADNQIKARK

With `O=C1Nc2ccccc2/C1=C1\C(=O)Nc2ccc(Cl)cc21` the Ratio [1] was 2.42, the IC50 [2] was 20.5 µM and the fold induction at 48 h, 0.005 µM (CYP1A1 [3]) was 2.31. The Ratio [4] was 1.05.

For `O=C1Nc2ccccc2/C1=C\c1cc(O)ccc1O`, the IC50 [2] was greater than 25 µM, the fold induction at 48 h, 10 µM (CYP1A1 [5]) was 2.87 and the Ratio [6] was 7.69.

Compound `O=C1Nc2ccccc2/C1=C\c1ccccn1` has an IC50 [2] of 19.9 µM, a fold induction at 48 h, 10 µM (CYP1A1 [5]) of 1.08 and a Ratio [6] of 3.92.

Compound `O=C1Nc2cc(C(F)(F)F)ccc2/C1=C1\C(=O)Nc2ccc(Cl)cc21` has a Ratio [1] of 2.96, an IC50 [2] of 9.8 µM and a fold induction at 48 h, 0.005 µM (CYP1A1 [3]) of 3.23. For the same compound, the Ratio [4] was 0.92.

In the case of `O=C1Nc2ccccc2/C1=C1\C(=O)Nc2ccccc21` [ISOINDIGO], the Ratio [7] is reported as 2.8, the IC50 [2] is reported as greater than 25 µM and the fold induction at 48 h, 0.1 µM (CYP1A1 [8]) is reported as 1.44.

With `O=C1Nc2ccccc2/C1=C\c1cccc(C(F)(F)F)c1` the Ratio [7] was 3.85, the IC50 [2] was 3.9 µM and the fold induction at 48 h, 0.1 µM (CYP1A1 [8]) was 1.4.

Work on `O=C1Nc2cc(Cl)ccc2/C1=C\c1cccc(C(F)(F)F)c1` yielded an IC50 [9] of 6.6 µM, an IC50 (MCF7 [10]) of 7.5 µM and an Activity (HCT-116 [11]) of 53.47%. The Activity (HCT-116 [12]) was 8.05%, the IC50 [2] was 1.1 µM and the Activity (HCT-116 [13]) was 28.39%. The fold induction at 48 h, 0.05 µM (CYP1A1 [14]) was 2.4, the selectivity ratio [15] was 0.9 and the Ratio [16] was 5.2. For the same compound, the “Ratio IC50” value (MCF7 [17]) was 1.7, the Activity (HCT-116 [18]) was 7.1% and the Activity (HCT-116 [19]) was 15.13%. The Activity (HCT-116 [20]) was 12.39%, the IC50 (HCT-116 [21]) was 3.8 µM and the Activity (HCT-116 [22]) was 10.62%. The Activity (HCT-116 [23]) was 65.55%.

With `COc1cccc(/C=C2/C(=O)Nc3cc(Cl)ccc32)c1` the Ratio [7] was 2.56, the IC50 [2] was greater than 25 µM and the fold induction at 48 h, 0.1 µM (CYP1A1 [8]) was 1.51.
